# Publication PMC3608738 (Antiviral research, 2012)
# Assays:
# WNV MTase [1] = molecular target: T1, WNV MTase (West Nile virus, UniProt Q9Q6P4); assay: In vitro 2'-O methylation inhibition assay; format: biochemical
# In short: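 2'-O methylation is followed as conversion of m7G*pppA-RNA to m7G*pppAm-RNA. Each reaction contains 1.5 μM WNV MTase, 80 μM SAM, 0.36 μM m7G*pppA-RNA substrate and a range of test compound concentrations. Products are digested with nuclease P1, and the caps are separated by TLC and quantified by PhosphorImager. Activity is taken from m7G*pppA versus m7G*pppAm, with no-compound activity set at 100%. IC50 comes from a dose–response fit; Ki comes from Cheng-Prusoff.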
# WNV (NY99) = assay: Viral titer reduction assay; format: cell-based, West Nile virus; conditions: A549 cells, WNV MOI 0.1, 42 h
# In short: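 About 2 × 10^5 A549 cells per well are treated 24-30 h after seeding, in triplicate. Test compound, made at 2X in medium with 2% DMSO, is added, followed immediately by WNV NY99 at MOI 0.1 PFU/cell. After 42 h at 37°C, culture fluid is titred by plaque assay on confluent Vero monolayers under a 0.6% agar overlay with a neutral red second overlay. EC50 comes from nonlinear regression of the dose–response curve.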
# hRNMTase = hRNMTase (Homo sapiens, UniProt O43148); assay: [3H]SAM competition binding assay
# WNV MTase [2] = molecular target: T1, WNV MTase; assay: In vitro N7 methylation inhibition assay; format: biochemical
# [3] = molecular target: human guanine N-7 RNA MTase (hRNMTase) (Homo sapiens, UniProt O43148); assay: Inhibition of human RNA MTase; format: biochemical
# WNV MTase [4] = molecular target: T1, WNV MTase; assay: [3H]SAM competition binding assay; conditions: positive control, dose response
# In short: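 For G-25 filtration SAM competition, 0.6 μM WNV MTase is mixed with [methyl-3H]-SAM (about 14.1 nM final) and a 3-fold dilution series of test compound starting at 60 μM. Mixtures stand 2 h at room temperature and are spun through G-25 mini-columns. The eluted MTase-bound 3H is quantified by scintillation counting. Points are run in duplicate.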
# T1 sequence (Q9Q6P4 2529-2794): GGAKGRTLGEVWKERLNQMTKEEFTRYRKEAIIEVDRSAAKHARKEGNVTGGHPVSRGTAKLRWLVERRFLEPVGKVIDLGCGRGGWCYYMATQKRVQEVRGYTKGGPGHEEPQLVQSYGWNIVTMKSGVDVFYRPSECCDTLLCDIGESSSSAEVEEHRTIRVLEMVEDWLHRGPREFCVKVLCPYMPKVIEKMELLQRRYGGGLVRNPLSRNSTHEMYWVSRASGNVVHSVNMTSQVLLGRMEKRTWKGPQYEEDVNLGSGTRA
# human guanine N-7 RNA MTase (hRNMTase), sequence (O43148 whole entry): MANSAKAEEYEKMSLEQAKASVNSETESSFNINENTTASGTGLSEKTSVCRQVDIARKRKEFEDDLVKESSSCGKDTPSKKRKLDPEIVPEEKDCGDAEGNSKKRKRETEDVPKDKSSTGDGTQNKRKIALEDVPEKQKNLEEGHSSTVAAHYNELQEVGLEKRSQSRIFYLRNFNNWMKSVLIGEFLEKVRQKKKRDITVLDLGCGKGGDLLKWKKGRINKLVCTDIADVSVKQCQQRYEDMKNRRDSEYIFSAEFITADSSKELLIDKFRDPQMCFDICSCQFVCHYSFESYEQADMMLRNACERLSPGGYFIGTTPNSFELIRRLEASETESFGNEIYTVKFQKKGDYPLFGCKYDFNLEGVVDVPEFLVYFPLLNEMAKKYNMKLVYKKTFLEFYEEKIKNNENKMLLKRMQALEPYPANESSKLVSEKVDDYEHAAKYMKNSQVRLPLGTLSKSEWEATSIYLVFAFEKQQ
# hRNMTase, sequence (O43148 whole entry): as above
Structure (SMILES),Hill coef. (2'-O) (WNV MTase [1]; dose-response curve of 2'-O MTase inhibition),Fold lower Ki than GRL-001 (2'-O inhibition) (WNV MTase [1]; relative to GRL-001) [fold],Concentration giving one logarithmic order of reduction in the WNV replication (WNV (NY99)) [μM],Inhibition of [3H]SAM binding to hRNMTase (in words) (hRNMTase; 300 μM compound),Inhibition of N-7 MTase activity (in words) (WNV MTase [2]),Hill coef. (N-7) (WNV MTase [2]; dose-response curve of N-7 MTase inhibition),Fold lower Ki than GRL-001 (N-7 inhibition) (WNV MTase [2]; relative to GRL-001) [fold],Inhibition of hRNMTase activity (in words) ([3]; even at 300 μM compound concentration),Inhibition of 3H-labeled SAM-MTase complex formation (in words) (WNV MTase [4]),"Inhibition of [3H]SAM binding to hRNMTase (in words) (hRNMTase; control, dose response)",IC50 [3] [µM]
CCOC(=O)[C@@](C)(O)[C@@H]1C[C@@H](CO[Si](c2ccccc2)(c2ccccc2)C(C)(C)C)O[C@H]1n1cc(F)c(=O)[nH]c1=O [GRL-003],2.8,12,50,did not inhibit,only moderately inhibited,0.9,5,did not inhibit,,,
"Nc1ncnc2c1ncn2[C@@H]1O[C@H](C[C@@H](N)CC[C@H](N)C(=O)O)[C@@H](O)[C@H]1O [SIN, Sinefungin, reference compound]",,,,,,,,,very efficiently in a dose-dependent manner,decreased the SAM binding very efficiently,~41.2
